One may read the CC50 as the concentration that lowers cell viability or growth by half. Broadly, the IC50 is the concentration that gives 50% inhibition. As a reminder, the inhibition is the share of the control response that was lost under treatment.

The record followed here is ChEMBL document CHEMBL3576819, “Design, synthesis, biological evaluation and molecular docking studies of phenylpropanoid derivatives as potent anti-hepatitis B virus agents” (Eur J Med Chem, 2015).

A short description of data set [1]: Cytotoxicity against human HepG2.2.15 cells assessed as cell death after 9 days by MTT assay. It counts as cell-based, HepG2 2.2.15. The essentials: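 HepG2.2.15 cells (MEM, 10% FBS, 380 µg/ml G418, 37 °C, 5% CO2) seeded at 1×10^5 cells/ml, cultured 24 h, then exposed to various drug concentrations; drug-containing medium renewed every 3 d. OD read at 450 nm after 9 days; percent cell death calculated; CC50 = concentration killing 50% of cells. Means of at least two experiments.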
In general terms: Tetrazolium dyes change colour on reduction, which living cells bring about.

In data set [2] the test system is Hepatitis B virus. Description: Antiviral activity against Hepatitis B virus infected in human HepG2.2.15 cells assessed as inhibition of HBsAg secretion by ELISA. It counts as functional, organism-based. The conditions noted are these: HepG2 2.2.15. The essentials:
(§1)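 HepG2.2.15 cells (MEM, 10% FBS, 380 µg/ml G418) seeded at 1×10^5 cells/ml, held 24 h at 37 °C, then treated with various drug concentrations; medium with drug renewed every 3 d for up to 9 d. Culture medium sampled on days 3, 6 and 9, stored at -20 °C, and assayed for secreted antigen. Lamivudine as positive control; IC50 = 50% inhibition of secretion; means of at least two experiments.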

Data set [3] in a line: Selectivity index, ratio of CC50 for human HepG2.2.15 cells to IC50 for Hepatitis B virus infected in human HepG2.2.15 cells assessed as inhibition of HBV DNA replication. It counts as functional.
Data set [4] concerns Hepatitis B virus. Description: Antiviral activity against Hepatitis B virus infected in human HepG2.2.15 cells assessed as inhibition of HBsAg secretion at 300 uM after 3 days by ELISA. It counts as functional. The conditions noted are these: HepG2 2.2.15, 72 h. In short, it runs like this:
as §1

Data set [5] concerns Hepatitis B virus. Description: Antiviral activity against Hepatitis B virus infected in human HepG2.2.15 cells assessed as inhibition of HBsAg secretion at 300 uM after 6 days by ELISA. Format: functional. The conditions noted are these: HepG2 2.2.15, 144 h. In short, it runs like this: as §1
On the technique in general: An ELISA detects its analyte on a solid surface through an enzyme-linked reagent.

The subject of data set [6] is Hepatitis B virus. Description: Antiviral activity against Hepatitis B virus infected in human HepG2.2.15 cells assessed as inhibition of HBsAg secretion at 150 uM after 6 days by ELISA. Format: functional. Conditions: HepG2 2.2.15, 144 h. In short, it runs like this:
as §1

Data set [7] relates to Hepatitis B virus. Description: Antiviral activity against Hepatitis B virus infected in human HepG2.2.15 cells assessed as inhibition of HBsAg secretion at 75 uM after 6 days by ELISA. Format: functional. Conditions: HepG2 2.2.15, 144 h. The essentials:
as §1

Data set [8] concerns Hepatitis B virus. As to the kind of experiment: Antiviral activity against Hepatitis B virus infected in human HepG2.2.15 cells assessed as inhibition of HBsAg secretion at 37.5 uM after 9 days by ELISA. It counts as functional. Conditions: HepG2 2.2.15, 216 h. In short, it runs like this:
as §1

Data set [9] has as its system Hepatitis B virus. Description: Antiviral activity against Hepatitis B virus infected in human HepG2.2.15 cells assessed as inhibition of HBeAg secretion at 300 uM after 3 days by ELISA. Format: functional. The conditions noted are these: HepG2 2.2.15, 72 h. The essentials: as §1
The test system of data set [10] is Hepatitis B virus. As to the kind of experiment: Antiviral activity against Hepatitis B virus infected in human HepG2.2.15 cells assessed as inhibition of HBeAg secretion at 75 uM after 3 days by ELISA. Format: functional. The conditions noted are these: HepG2 2.2.15, 72 h. In short, it runs like this:
as §1

The subject of data set [11] is Hepatitis B virus. As to the kind of experiment: Antiviral activity against Hepatitis B virus infected in human HepG2.2.15 cells assessed as inhibition of HBeAg secretion at 37.5 uM after 3 days by ELISA. It counts as functional. Conditions: HepG2 2.2.15, 72 h. In short, it runs like this: as §1
Data set [12] deals with Hepatitis B virus. As to the kind of experiment: Antiviral activity against Hepatitis B virus infected in human HepG2.2.15 cells assessed as inhibition of HBeAg secretion at 150 uM after 6 days by ELISA. Format: functional. The conditions noted are these: HepG2 2.2.15, 144 h. The essentials:
as §1

Data set [13] relates to Hepatitis B virus. As to the kind of experiment: Antiviral activity against Hepatitis B virus infected in human HepG2.2.15 cells assessed as inhibition of HBeAg secretion at 75 uM after 9 days by ELISA. Format: functional. The conditions noted are these: HepG2 2.2.15, 216 h. The essentials:
as §1

In data set [14] the test system is Hepatitis B virus. Description: Antiviral activity against Hepatitis B virus infected in human HepG2.2.15 cells assessed as inhibition of HBV DNA copies per uL at 37.5 uM after 3 days by real-time fluorescence quantitative PCR analysis. Format: functional. The conditions noted are these: HepG2 2.2.15, 72 h.
Data set [15] has as its system Hepatitis B virus. Description: Antiviral activity against Hepatitis B virus infected in human HepG2.2.15 cells assessed as inhibition of HBV DNA copies per uL at 300 uM after 9 days by real-time fluorescence quantitative PCR analysis. It counts as functional. The conditions noted are these: HepG2 2.2.15, 216 h.
Data set [16] relates to Hepatitis B virus. Description: Antiviral activity against Hepatitis B virus infected in human HepG2.2.15 cells assessed as inhibition of HBV DNA copies per uL at 150 uM after 9 days by real-time fluorescence quantitative PCR analysis. Format: functional. The conditions noted are these: HepG2 2.2.15, 216 h.
Data set [17] deals with Hepatitis B virus. As to the kind of experiment: Antiviral activity against Hepatitis B virus infected in human HepG2.2.15 cells assessed as inhibition of HBV DNA copies per uL at 75 uM after 9 days by real-time fluorescence quantitative PCR analysis. It counts as functional. The conditions noted are these: HepG2 2.2.15, 216 h.
For data set [18], the system named is Hepatitis B virus. As to the kind of experiment: Antiviral activity against Hepatitis B virus infected in human HepG2.2.15 cells assessed as inhibition of HBV DNA copies per uL at 37.5 uM after 9 days by real-time fluorescence quantitative PCR analysis. Format: functional. Conditions: HepG2 2.2.15, 216 h.

Consider `O=C(/C=C/c1ccc2c(c1)OCO2)O/N=C/c1ccccn1`, for which the CC50 at 216 h in data set [1] amounted to 253 µM. Moreover, in the data set with Hepatitis B virus [2], the IC50 was 14.2 µM. The “Ratio CC50/IC50” value in data set [3] turned out to be 10.8. Further, the inhibition at 300 µM with Hepatitis B virus [4] was 75.8%; in the data set on Hepatitis B virus [5], 88.7%; in the data set with Hepatitis B virus [9], 63.5%; with Hepatitis B virus [15], 85.8%. Moreover, the figures for the inhibition at 150 µM with Hepatitis B virus [6], in the data set on Hepatitis B virus [12] and in the data set on Hepatitis B virus [16] were 80.5%, 77.6% and 72.2%, respectively. The inhibition at 75 µM with Hepatitis B virus [7] worked out at 67.3%; in the data set on Hepatitis B virus [10], 47.5%; in the data set on Hepatitis B virus [13], 89.8%; in the data set on Hepatitis B virus [17], 68.7%. For the same molecule, the inhibition at 37.5 µM in the data set with Hepatitis B virus [8] is 70.7%; in the data set on Hepatitis B virus [11], 31.7%; in the data set with Hepatitis B virus [14], 30.4%; with Hepatitis B virus [18], 58.4%.
Regarding `COc1cc(/C=C/C(=O)O/N=C/c2ccccn2)cc2c1OCO2`, the CC50 at 216 h in [1] was determined as 645 µM. Further, the IC50 with Hepatitis B virus [2] is 62.8 µM. In addition, in data set [3], the “Ratio CC50/IC50” value was found to be 6.78. The inhibition at 300 µM was found to be 58.5% in the data set on Hepatitis B virus [4], 76.6% in the data set with Hepatitis B virus [5], 54.2% with Hepatitis B virus [9] and 67.5% in the data set with Hepatitis B virus [15]. Moreover, the results for the inhibition at 150 µM in the data set on Hepatitis B virus [6], with Hepatitis B virus [12] and with Hepatitis B virus [16] were 59.6%, 63.5% and 54.5%, respectively. Besides, the inhibition at 75 µM in the data set on Hepatitis B virus [7] came out at 43.9%; in the data set on Hepatitis B virus [10], 27.3%; with Hepatitis B virus [13], 57.3%; in the data set with Hepatitis B virus [17], 47.3%. In addition, the inhibition at 37.5 µM in the data set with Hepatitis B virus [8] came out at 30.4%; in the data set on Hepatitis B virus [11], 17.8%; with Hepatitis B virus [14], 21.6%; in the data set with Hepatitis B virus [18], 36.7%.
For `COc1cc(/C=C/C(=O)O/N=C/c2ccco2)cc2c1OCO2`, the CC50 at 216 h in [1] was 820 µM. Moreover, the IC50 in the data set with Hepatitis B virus [2] stood at 63.5 µM. The “Ratio CC50/IC50” value in data set [3] was 5.87. The inhibition at 300 µM with Hepatitis B virus [4] was 66.2%; in the data set with Hepatitis B virus [5], 70.7%; in the data set on Hepatitis B virus [9] it was 59.8%; with Hepatitis B virus [15], 61.5%. For the same molecule, the inhibition at 150 µM was found to be 58.5% in the data set with Hepatitis B virus [6], 55.5% in the data set with Hepatitis B virus [12] and 52% in the data set on Hepatitis B virus [16]. The inhibition at 75 µM came out at 40.1% in the data set with Hepatitis B virus [7], 32.1% in the data set on Hepatitis B virus [10], 56.9% in the data set on Hepatitis B virus [13] and 39.6% with Hepatitis B virus [17]. Moreover, the inhibition at 37.5 µM was 36.5% with Hepatitis B virus [8], 24.9% with Hepatitis B virus [11], 19.8% in the data set on Hepatitis B virus [14] and 30.5% in the data set with Hepatitis B virus [18].
Regarding `Nc1ccn([C@@H]2CS[C@H](CO)O2)c(=O)n1` [LAMIVUDINE], the CC50 at 216 h in [1] was found to be 568 µM. For the same molecule, the IC50 in the data set with Hepatitis B virus [2] is 235 µM. Further, in [3], the “Ratio CC50/IC50” value is on record as 82.84. Further, the inhibition at 300 µM in the data set with Hepatitis B virus [4] stood at 37.3%; in the data set with Hepatitis B virus [5] it was 43.6%; in the data set on Hepatitis B virus [9], 30.9%; in the data set with Hepatitis B virus [15] it was 86.4%. Besides, the inhibition at 150 µM with Hepatitis B virus [6] amounted to 30.7%; in the data set with Hepatitis B virus [12] it was 31.1%; in the data set with Hepatitis B virus [16] it was 81.6%. Moreover, the inhibition at 75 µM in the data set with Hepatitis B virus [7] was determined as 24.1%; in the data set on Hepatitis B virus [10], 15.1%; in the data set with Hepatitis B virus [13] it was 34.2%; in the data set with Hepatitis B virus [17], 76.7%. The inhibition at 37.5 µM was determined as 25.2% in the data set with Hepatitis B virus [8], 10.1% with Hepatitis B virus [11], 40% in the data set with Hepatitis B virus [14] and 69.4% in the data set with Hepatitis B virus [18].
